Results of several laboratories.
Lines come from different studies, so protocols differ.
Target: Protein-tyrosine kinase 2-beta (PTK2B, Homo sapiens, UniProt Q14289)

| SMILES | test | conditions | remaining binding |
| --- | --- | --- | --- |
| O=C(NC[C@@H]1[C@H]2CN(C(=O)OCc3cc(C(F)(F)F)cc(C(F)(F)F)c3)C[C@@H]12)c1ccc2[nH]nnc2c1 | cell-free assay, competition with immobilised ligand | 1 µM | 85% |
| CN(C)c1nccc(-c2cnn3ncccc23)n1 | binding | 1 µM | 87% |
| CN(C)C(=O)Cn1cc(-c2nc([C@@](C)(c3ccc(-c4cnc(N)nc4)cc3)C3CC3)no2)cn1 | cell-free assay, competition with immobilised ligand | 1 µM | 87% |
| CN(C)c1ncc(F)c(-c2cnn3ncccc23)n1 | binding | 1 µM | 100% |
| FC(F)(F)Oc1cccc(-c2cnc3ccc(-c4ccncc4)nn23)c1 | cell-free assay, competition with immobilised ligand | 5 µM | 76% |
| O=C(NCCCN1CCOCC1)c1ccc(Nc2ncc(Cl)c(-c3ccc(Cl)s3)n2)cc1 | binding, competition with immobilised ligand | 1 µM | 41% |
| C=CC(=O)N1CCC(C(=O)NCC(=O)N2CCN(c3nc(-c4cnc(N)nc4C(F)F)nc(N4CCOCC4)n3)CC2)CC1 | binding, competition with immobilised ligand | 1 µM | 100% |
| CC(C)CC(=O)N1CCc2nc(-c3ccc(Br)cc3)nc(N(C)Cc3ccccc3)c2C1 | cell-free assay, competition with immobilised ligand | 0.1 µM | 100% |
| c1cncc(-c2cccc(Nc3nccc(NC4CCCCC4)n3)c2)c1 | binding, competition with immobilised ligand | 10 µM | 63% |
| O=C(NCCCN1CCOCC1)c1ccc(Nc2nccc(-c3cc4ccccc4s3)n2)cc1 | binding, competition with immobilised ligand | 1 µM | 64% |
| N[C@@H]1CCN(c2nccc(-c3cnn4ncccc34)n2)C1 | binding | 1 µM | 100% |
| O=C(NCC1CCOCC1)c1n[nH]cc1NC(=O)c1c(F)cccc1F | binding, competition with immobilised ligand | 1 µM | 100% |
| Nc1cnc(N2CCc3cc(S(=O)(=O)Nc4c(F)cc(Cl)cc4F)cc(N4CCCC4=O)c32)nc1 | cell-free assay, competition with immobilised ligand | 1 µM | 100% |
| CC1CCCN1c1nccc(-c2cnn3ncccc23)n1 (stereo not drawn) | binding | 1 µM | 100% |
| Nc1ncc2c(n1)-c1c([nH]c3ccc(C#CC4CC4)cc13)CCCC2 | binding, competition with immobilised ligand | 1 µM | 98% |
| C[C@H]1CCN(c2nccc(-c3cnn4ncccc34)n2)C1 | binding | 1 µM | 100% |
| CO[C@H]1CC[C@H](CNc2ccc(S(=O)(=O)NC(=O)c3ccc(N4CCN(CC5=C(c6ccc(Cl)cc6)CC(C)(C)CC5)CC4)cc3Oc3cnc4[nH]ccc4c3)cc2[N+](=O)[O-])CC1 | cell-free assay, competition with immobilised ligand | 1 µM | 87% |
| Cc1cnc(Nc2ccc(C(=O)N3CCC(N4CCCC4)CC3)cc2)nc1-c1cc2ccccc2s1 | binding, competition with immobilised ligand | 1 µM | 28% |
| CC(=O)c1c(NS(C)(=O)=O)c2cc(-c3ccc(Cl)cc3)c(-c3ccc(Cl)cc3Cl)nc2n(C)c1=O | cell-free assay, competition with immobilised ligand | 1 µM | 100% |
| CN(C)c1nccc(-c2cnc3ncccn23)n1 | binding | 1 µM | 92% |
| COc1cnc(Nc2cccc(S(N)(=O)=O)c2)nc1N1CCN(c2ccccc2)C(=O)C1 | binding, competition with immobilised ligand | 1 µM | 100% |
